Assay results reported in ChEMBL document CHEMBL2177030.
Calls of active or inactive are those of the source. The rule behind the calls is not given here.

Key:
[1] = target: T1, Gastric triacylglycerol lipase (Canis lupus familiaris) (UniProt P80035); assay: Inhibition of dog recombinant gastric lipase expressed in transgenic maize at 200 molar excess compound concentration pre-incubated for 2 hrs with enzyme before substrate addition by pH-stat technique; assay type: single protein; details: Stomach
T1 sequence (whole entry): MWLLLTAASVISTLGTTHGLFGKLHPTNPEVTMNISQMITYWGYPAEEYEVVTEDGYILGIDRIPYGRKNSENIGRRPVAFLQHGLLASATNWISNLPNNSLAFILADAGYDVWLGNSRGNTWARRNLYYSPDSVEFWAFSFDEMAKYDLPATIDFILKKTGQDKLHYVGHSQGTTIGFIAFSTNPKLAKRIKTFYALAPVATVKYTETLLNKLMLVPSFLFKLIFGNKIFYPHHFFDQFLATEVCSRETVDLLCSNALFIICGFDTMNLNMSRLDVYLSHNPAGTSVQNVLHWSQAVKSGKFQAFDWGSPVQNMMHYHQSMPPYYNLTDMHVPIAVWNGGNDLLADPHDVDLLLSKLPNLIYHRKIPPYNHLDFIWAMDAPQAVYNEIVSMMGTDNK

[2] = target: T2, Pancreatic lipase-related protein 2 (Cavia porcellus) (UniProt P81139); assay: Inhibition of guinea pig recombinant PLRP2 expressed in Aspergillus oryzae at 200 molar excess compound concentration pre-incubated for 2 hrs with enzyme before substrate addition by pH-stat technique
T2 sequence (whole entry): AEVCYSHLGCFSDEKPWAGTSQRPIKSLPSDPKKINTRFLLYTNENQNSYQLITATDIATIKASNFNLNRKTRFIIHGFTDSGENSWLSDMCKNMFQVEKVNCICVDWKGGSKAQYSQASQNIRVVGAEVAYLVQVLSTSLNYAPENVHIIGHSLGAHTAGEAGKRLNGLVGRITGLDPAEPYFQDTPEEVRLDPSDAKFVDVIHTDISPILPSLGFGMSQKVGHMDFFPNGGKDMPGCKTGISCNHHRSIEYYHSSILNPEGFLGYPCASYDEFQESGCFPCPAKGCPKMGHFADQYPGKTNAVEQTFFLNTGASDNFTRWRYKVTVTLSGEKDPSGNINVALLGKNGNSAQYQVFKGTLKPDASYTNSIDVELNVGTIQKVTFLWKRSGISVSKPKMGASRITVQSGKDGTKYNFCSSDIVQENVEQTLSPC

[3] = target: T3, Pancreatic triacylglycerol lipase (Homo sapiens) (UniProt P16233); assay: Inhibition of human recombinant pancreatic lipase expressed in Pichia pastoris at 200 molar excess compound concentration pre-incubated for 2 hrs with enzyme before substrate addition by pH-stat technique
T3 sequence (whole entry): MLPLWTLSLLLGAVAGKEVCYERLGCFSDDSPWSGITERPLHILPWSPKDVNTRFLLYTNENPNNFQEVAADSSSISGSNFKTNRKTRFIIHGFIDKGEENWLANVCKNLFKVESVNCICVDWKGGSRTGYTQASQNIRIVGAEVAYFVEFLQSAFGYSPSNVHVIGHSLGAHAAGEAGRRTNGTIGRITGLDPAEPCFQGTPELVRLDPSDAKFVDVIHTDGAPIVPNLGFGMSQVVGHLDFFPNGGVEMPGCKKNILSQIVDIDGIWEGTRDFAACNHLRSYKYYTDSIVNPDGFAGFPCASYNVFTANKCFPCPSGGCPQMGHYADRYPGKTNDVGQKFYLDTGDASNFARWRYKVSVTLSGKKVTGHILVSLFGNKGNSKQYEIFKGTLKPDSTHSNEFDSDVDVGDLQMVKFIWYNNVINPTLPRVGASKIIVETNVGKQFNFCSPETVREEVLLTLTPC

[4] = tested on: Mycobacterium tuberculosis; assay: Inhibition of Mycobacterium tuberculosis LipY pre-incubated for 30 mins with enzyme before substrate addition by pH-stat technique
Outline: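 Without NaTDC, LipY was incubated 30 min at 25 °C with inhibitor at xI 2–100. Residual activity was determined by pH-stat at 37 °C on TC4 in 2.5 mM Tris-HCl pH 7.5, 300 mM NaCl, 3 mM NaTDC. xI50 was taken from activity versus molar excess. Isopropanol-only controls were run. At least duplicate.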

[5] = target: Monoacylglycerol lipase (Mycobacterium tuberculosis H37Rv) (UniProt O07427); assay: Inhibition of Mycobacterium tuberculosis Rv0183 pre-incubated for 30 mins with enzyme before substrate addition by pH-stat technique
Outline: (§1)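 Rv0183 was preincubated 30 min at 25 °C without NaTDC at inhibitor molar excess 2, 4, 20, 40 or 100. Residual monoglyceride lipase activity was measured by pH-stat at 37 °C with MC18 emulsion, pH 8.0, 3 mM NaTDC. xI50 was read from the residual-activity curve. Solvent controls were run. At least duplicate.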

[6] = target: T4, Cutinase 1 (Fusarium vanettenii) (UniProt P00590); assay: Inhibition of Fusarium solani pisi cutinase pre-incubated for 30 mins with enzyme before substrate addition by pH-stat technique
T4 sequence (whole entry): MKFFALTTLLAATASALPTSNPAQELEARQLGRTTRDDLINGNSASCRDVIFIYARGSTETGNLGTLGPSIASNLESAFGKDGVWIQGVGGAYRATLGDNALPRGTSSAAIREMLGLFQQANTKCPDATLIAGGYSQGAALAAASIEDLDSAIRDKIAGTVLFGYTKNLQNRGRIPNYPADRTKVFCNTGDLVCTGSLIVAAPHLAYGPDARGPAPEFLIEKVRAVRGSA
Outline: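 Cutinase was preincubated for 30 min at 25 °C in 2 mM NaTDC, substrate absent, at inhibitor molar excess xI 2, 4, 20, 40 or 100. Residual activity was measured by pH-stat at 37 °C on TC4 emulsion at pH 8.0 with 0.25 mM NaTDC. xI50 is the molar excess giving 50% activity. Isopropanol controls were run. At least duplicate.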

[7] = target: Monoacylglycerol lipase (Mycobacterium tuberculosis H37Rv) (UniProt O07427); assay: (§2) Inhibition of Mycobacterium tuberculosis Rv0183 assessed as covalent bond formation with enzyme serine residue by measuring change in molecular weight of enzyme-compound complexes at 40 molar excess compound concentration pre-incubated for 30 mins with enzyme before substrate addition by MALDI-TOF mass spectrometry method
Outline: (§3)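 Each enzyme was preincubated with the inhibitor for 30 min at 25 °C at xI 40, with the inhibitor taken from a 5 mg/mL isopropanol stock. Intact masses of native and inhibited protein were measured by MALDI-TOF. For tryptic mapping, 5–50 pmol protein was reduced with DTT, alkylated with iodoacetamide and digested overnight at 37 °C.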

[8] = target: Monoacylglycerol lipase (Mycobacterium tuberculosis H37Rv) (UniProt O07427); assay: Inhibition of Mycobacterium tuberculosis Rv0183 assessed as half inactivation time pre-incubated with enzyme before substrate addition by pH-stat technique
Outline: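 For the time course, Rv0183 was exposed to inhibitor at xI 4 at 25 °C without bile salt for 1 h. Residual activity was read at intervals by pH-stat at 37 °C using 100 µL MC18 in 15 mL 2.5 mM Tris-HCl pH 8.0, 150 mM NaCl, 3 mM NaTDC. t1/2 was derived from the curve. Runs were done at least in duplicate.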

[9] = target: Monoacylglycerol lipase (Mycobacterium tuberculosis H37Rv) (UniProt O07427); assay: Inhibition of Mycobacterium tuberculosis Rv0183 assessed as residual enzyme activity pre-incubated for 30 mins with enzyme before substrate addition by pH-stat technique; outline: as §1
[10] = tested on: Mycobacterium tuberculosis; assay: as §2, with “LipY” for “Rv0183”; outline: as §3
[11] = tested on: Mycobacterium tuberculosis; assay: Inhibition of Mycobacterium tuberculosis LipY assessed as half inactivation time pre-incubated with enzyme before substrate addition by pH-stat technique
Outline: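 LipY was incubated with inhibitor at xI 4 at 25 °C without NaTDC for up to 1 h. At time points, residual activity was titrated by pH-stat at 37 °C on TC4 emulsion in 2.5 mM Tris-HCl pH 7.5, 300 mM NaCl, 3 mM NaTDC. Half-inactivation time came from the curve. Runs were done at least in duplicate.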

[12] = target: T4, Cutinase 1 (Fusarium vanettenii); assay: as §2, with “Fusarium solani pisi cutinase” for “Mycobacterium tuberculosis Rv0183”; outline: as §3
[13] = tested on: Mycobacterium tuberculosis; assay: Inhibition of Mycobacterium tuberculosis LipY at 40 molar excess compound concentration pre-incubated for 30 mins with enzyme before substrate addition by pH-stat technique
[14] = target: T1, Gastric triacylglycerol lipase (Canis lupus familiaris); assay: Inhibition of dog recombinant gastric lipase expressed in transgenic maize pre-incubated for 30 mins with enzyme before substrate addition by pH-stat technique; assay type: tissue-based; details: Stomach
Outline: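 Gastric lipase was incubated 30 min at 25 °C with 4 mM NaTDC at inhibitor xI 2–100. Residual activity was measured by pH-stat at 37 °C on TC4 emulsion in 150 mM NaCl, 2 mM NaTDC, 2 µM BSA, pH 5.5. xI50 is the molar excess halving activity. At least duplicate.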

[15] = target: T2, Pancreatic lipase-related protein 2 (Cavia porcellus); assay: Inhibition of guinea pig recombinant PLRP2 expressed in Aspergillus oryzae pre-incubated for 30 mins with enzyme before substrate addition by pH-stat technique
[16] = target: T3, Pancreatic triacylglycerol lipase (Homo sapiens)

Monoacylglycerol lipase (Mycobacterium tuberculosis H37Rv), sequence (O07427 whole entry): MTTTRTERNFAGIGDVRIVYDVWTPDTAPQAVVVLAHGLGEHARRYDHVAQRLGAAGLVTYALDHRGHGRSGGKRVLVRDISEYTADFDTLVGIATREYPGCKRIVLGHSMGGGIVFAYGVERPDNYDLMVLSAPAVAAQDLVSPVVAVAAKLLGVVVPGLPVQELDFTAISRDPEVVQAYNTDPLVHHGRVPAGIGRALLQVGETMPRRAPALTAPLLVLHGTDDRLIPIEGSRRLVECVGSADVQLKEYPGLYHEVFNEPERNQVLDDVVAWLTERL

| SMILES | inhibition [1] | inhibition [2] | inhibition [3] | XI50 [4] | XI50 [5] | XI50 [6] [molar excess] | Activity [7] [Da] | T1/2 [8] [s] | Activity [9] [%] | Activity [10] [Da] | T1/2 [11] [s] | Activity [12] [Da] | inhibition [13] [%] | XI50 [14] [molar excess] | XI50 [15] [molar excess] | XI50 [16] [molar excess] |
| --- | --- | --- | --- | --- | --- | --- | --- | --- | --- | --- | --- | --- | --- | --- | --- | --- |
| CCCCCCCCCCCC[C@@H]1CC[P@](=O)(OC)OC(C)=C1C(=O)OC (racemic) | inactive | inactive | inactive | 6.14 molar excess | 2.44 molar excess | 3.63 | – | – | – | – | – | – | – | – | – | – |
| CCCCCCCCCCCCCCCC[C@@H]1CC[P@@](=O)(OC)OC(C)=C1C(=O)OC (racemic) | inactive | inactive | inactive | 0.6 molar excess | 1.32 molar excess | 2.54 | – | – | – | – | – | – | – | – | – | – |
| COP1(=O)CCCC(CO)=C(C)O1 (racemic) | inactive | inactive | inactive | inactive | inactive | > 100 | – | – | – | – | – | – | – | – | – | – |
| CCCCC[C@@H]1CC[P@@](=O)(OC)OC(C)=C1C(=O)OC (racemic) | inactive | inactive | inactive | > 100 molar excess | 2.7 molar excess | 1.42 | – | – | – | – | – | – | – | – | – | – |
| CCCCCCCCCCCCCCCCCC[C@@H]1CC[P@](=O)(OC)OC(C)=C1C(=O)OC (racemic) | inactive | inactive | inactive | 7.47 molar excess | > 100 molar excess | 7.26 | – | – | – | – | – | – | – | – | – | – |
| CCCCCCCCCCCCCCCC[C@@H]1CC[P@](=O)(OC)OC(C)=C1C(=O)OC (racemic) | inactive | inactive | inactive | 3.47 molar excess | > 100 molar excess | 4.43 | – | – | – | – | – | – | – | – | – | – |
| CCCCCCCCCC[C@@H]1CC[P@@](=O)(OC)OC(C)=C1C(=O)OC (racemic) | inactive | inactive | inactive | 2.81 molar excess | 1.13 molar excess | 1.98 | 377 | 86.4 | 6 | – | – | – | – | – | – | – |
| CCCCCCCCCCCCCCCCCC[C@@H]1CC[P@@](=O)(OC)OC(C)=C1C(=O)OC (racemic) | inactive | inactive | inactive | 0.77 molar excess | 3.15 molar excess | 1.18 | – | – | – | – | – | – | – | – | – | – |
| CCCCCCCCCCCCCCCCOP1(=O)CCCC(C(=O)OC)=C(C)O1 (configuration not stated) | inactive | inactive | inactive | 0.83 molar excess | inactive | 0.56 | – | – | – | 444 | 9.6 | – | – | – | – | – |
| COC(=O)C1=C(C)OP(=O)(OC)CCC1 (racemic) | inactive | inactive | inactive | > 100 molar excess | 30.5 molar excess | 1.39 | – | – | – | – | – | 233 | 14 | – | – | – |
| CCCCC[C@@H]1CC[P@](=O)(OC)OC(C)=C1C(=O)OC (racemic) | inactive | inactive | inactive | > 100 molar excess | 3.79 molar excess | 26.2 | – | – | – | – | – | – | – | – | – | – |
| CCCCCCCCCC[C@@H]1CC[P@](=O)(OC)OC(C)=C1C(=O)OC (racemic) | inactive | inactive | inactive | 25.8 molar excess | 3.57 molar excess | 14.6 | – | – | – | – | – | – | – | – | – | – |
| CCCCCCCCCCCC[C@@H]1CC[P@@](=O)(OC)OC(C)=C1C(=O)OC (racemic) | inactive | inactive | inactive | 3.46 molar excess | 5.23 molar excess | 2 | – | – | – | – | – | – | – | – | – | – |
| CCCCCCCCCCCCCCCCCCOP1(=O)CCCC(C(=O)OC)=C(C)O1 (configuration not stated) | inactive | inactive | inactive | 0.59 molar excess | inactive | 0.95 | – | – | – | – | – | – | – | – | – | – |
| CO[P@]1(=O)CC[C@@H]2COC(=O)C2=C(C)O1 (racemic) | inactive | inactive | inactive | > 100 molar excess | 43.2 molar excess | 8.77 | – | – | – | – | – | – | 14 | – | – | – |
| CCCCCCCCCCC[C@@H](C[C@@H]1OC(=O)[C@H]1CCCCCC)OC(=O)[C@H](CC(C)C)NC=O | – | – | – | 7.07 molar excess | > 200 molar excess | 2.52 | – | – | – | – | – | – | – | 5.6 | 0.53 | 18.4 |
| CCCCCC1CCP(=O)(OC)OC(C)=C1C(=O)OC (racemic) | – | – | – | – | – | – | – | – | – | – | – | – | 14 | – | – | – |
| CO[P@@]1(=O)CC[C@@H]2COC(=O)C2=C(C)O1 (racemic) | inactive | inactive | inactive | > 100 molar excess | 41.6 molar excess | 4.49 | – | – | – | – | – | – | 14 | – | – | – |
